# Screens deposited in PubChem BioAssay by several laboratories.
# PABP1 MLLE inh = inhibitors of PABP1 MLLE–PAM2 peptide binding, primary screen, biochemical, fluorescence polarization, FITC-PAM2, GST-MLLE | inhibition, % at 20 µM | actives 0.36% (n = 360,000) | AID 588489, 2011; in the data active = inhibition above about 35%, passing the limit was not always enough
# PABP polyA inh = PABP poly(A) RNA binding inhibitors, primary screen, biochemical, fluorescence polarization, uHTS; Polyadenylate-binding protein 1 (Homo sapiens), P11940; calls only at 35 µM; actives 1% (n = 290,000); AID 2014, 2009;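 also: calls also rest on retests at 20 µM and on dose response follow-up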
# eIF4H inh = human eIF4H binding inhibitors, primary screen, translation initiation inhibitor project, biochemical, uHTS, fluorescence polarization. actives 0.94% (n = 290,000). inhibition, % at 35 µM. Eukaryotic translation initiation factor 4H (Homo sapiens), Q15056. eIF4H fluorescence polarization binding assay;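 also: calls also rest on retests at 20 µM and on dose response follow-up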
# IMP-1 inhibitor = IMP-1 metallo-beta-lactamase inhibitors, primary screen, biochemical, epi-absorbance readout, Pseudomonas aeruginosa enzyme; metallo-beta-lactamase IMP-1 (Pseudomonas aeruginosa); purified IMP-1, nitrocefin hydrolysis, epi-absorbance fluorescence; inhibition, % at 5.6 µM; actives 0.45% (n = 290,000);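 active = inhibition above the mean plus 3 SD of all compounds in the same screening run, cut at about 4.5% in these data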
#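 System: purified recombinant IMP-1 beta-lactamase. Medium: Zinc- and detergent-supplemented HEPES buffer, pH 7.1. Compound: one 5.6 µM dose […]. Schedule: 15 min preincubation plus 25 min reaction at 25 °C. Technique: Epi-absorbance fluorescence, 480 nm excitation, 530 nm emission.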
# VIM-2 inh = VIM-2 metallo-beta-lactamase inhibitors, primary screen, biochemical, epi-absorbance readout, Pseudomonas aeruginosa enzyme. purified VIM-2, nitrocefin hydrolysis, epi-absorbance fluorescence. inhibition, % at 5.6 µM. actives 0.89% (n = 290,000). AID 1527, 2009;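 active = inhibition above the mean of all tested compounds plus 3 SD, cutoff set per screening run, cut at about 7.5% in these data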;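 also: red hydrolysis product quenches plate fluorescence so inhibitors raise well fluorescence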
# Numbers stand for hits; . = inactive; ? = inconclusive; / = not tested or not shown; + = active, no number. In the library only some 2.2% were active in any assay of this set; here they are far more common. Unless noted, no rule for the calls is given here.
SMILES,PABP1 MLLE inh,PABP polyA inh,eIF4H inh,IMP-1 inhibitor,VIM-2 inh
CNc1cncc(-c2ccc(C)cc2)n1,.,/,/,/,/
CN(CCOc1ccccc1)Cc1ccccc1,.,/,/,/,/
CN(C)S(=O)(=O)c1cccc(NC(=O)c2ccc3c(c2)OCCO3)c1,.,/,/,/,/
COc1cc(NC(C)C(=O)N2CC(C)OC(C)C2)cc(OC)c1 (stereo unspecified),.,+,?,.,.
CC(C)(C)OC(=O)C[C@H]1C/C=C\C[C@@H](CC(=O)N[C@@H](CO)Cc2ccccc2)C(=O)N2CCC[C@@H]2COC1=O,.,/,/,/,/
O=C(CSc1nnnn1-c1cccc2c1CCCC2)N1CCCCC1,.,.,.,.,.
Cc1ccccc1-c1nnc2s/c(=C\c3ccc(N(C)C)cc3)c(=O)n12,/,+,82,/,/
Cc1cc2ccccc2n1CCNC(=O)Cc1cccc2ccccc12,.,.,.,.,.
Cc1cc(C)c(N2C(=O)C3C4CC(=O)C(c5ccccc54)C3C2=O)c(C)c1 (stereo unspecified),.,.,.,.,.
COC(=O)c1cc(=O)nc2sc(-c3ccccc3)nn12,.,.,.,.,.
COc1ccc(-n2nc3c(N)n[nH]c3cc2=O)cc1,.,.,.,.,.
CNC[C@H](CC1CCCCC1)NC[C@H](Cc1ccccc1)NCCC12CC3CC(CC(C3)C1)C2,.,.,.,16,.
Cc1onc(-c2ccccc2)c1C(=O)NC(=S)NNC(=O)c1cccnc1,.,.,.,.,.
Cc1ccc(NS(=O)(=O)c2cccc(C(=O)N(C)Cc3cccs3)c2)cc1,.,/,/,/,/
COc1ccc(-c2csc(C(O)c3ccc(F)cc3)n2)cn1 (stereo unspecified),.,/,/,/,/
CC(C)C1=C2CCCCC2NC(=O)N1 (stereo unspecified),62,.,.,.,.
COc1cc(C(C(=O)NC(C)(C)C)N(C(=O)CNC(=O)c2cccs2)c2cccnc2)cc(OC)c1OC (stereo unspecified),.,.,.,.,.
O=C(COc1ccc(Cl)cc1)Nc1nnc(-c2ccco2)o1,.,.,.,.,.
Cc1cccn2c(=O)c3cc(C(=O)NCCc4ccccc4)c(=N)n(Cc4ccco4)c3nc12,.,.,.,.,9.1
NC(=O)Cn1c(=O)n(Cc2ccco2)c(=O)c2c3c(sc21)CCCCC3,.,+,98,.,.
Cc1ccc2[nH]c(=O)c3cc(C(=O)N(CCCOC(C)C)Cc4ccco4)sc3c2c1,.,.,.,.,8.1
O=C(COC(=O)c1cncc(Br)c1)Nc1nnc(-c2ccccc2)o1,.,.,70,.,.
CCn1cc(C(=O)NCCc2ccc(OC)cc2)c(=O)c2ccc(C)nc21,.,.,.,.,.
Cc1ccc(NC(=S)N2CCN(CCN3C(=O)c4cccc5cccc(c45)C3=O)CC2)cc1,.,.,.,.,8.1
N#Cc1c(-c2ccco2)cc(-c2ccc(F)cc2)nc1N,.,+,62,.,.
SMILES,PABP1 MLLE inh,PABP polyA inh,eIF4H inh,IMP-1 inhibitor,VIM-2 inh
CCOc1ccc2[nH]c(=O)c(C(c3nnnn3Cc3ccco3)N3CCC(C)CC3)cc2c1 (stereo unspecified),.,+,50,.,.
Cn1c(=O)cc2c3c(c(N4CCCCC4)ccc31)C(=O)c1ccccc1-2,.,?,?,.,10
O=S1(=O)CCN(Cc2ccc(Cl)c(C(F)(F)F)c2)CC1,.,.,.,.,.
CC1(C)Cc2c(c(-c3ccco3)nc3sc4c(NCCN5CCOCC5)ncnc4c23)CO1,.,.,.,.,.
Oc1c(Br)cc(Br)cc1CNc1cnc2ccccc2c1,.,.,.,14,.
CCc1cc(=O)oc2cc(OC(=O)CN3C(=O)NC4(CCCC4)C3=O)ccc12,.,.,.,.,.
N#Cc1cccc(NC(=O)CSc2sc3c(O)cc(=O)[nH]c3c2C#N)c1,.,.,.,.,.
Cc1cccn2c(=O)c3cc(C(=O)N4COCC4(C)C)sc3nc12,.,.,.,.,.
O=C(CCNS(=O)(=O)c1ccc(Br)cc1)Nc1cccc(F)c1,.,.,.,.,.
COc1ccc(NC(=O)c2nn(C34CC5CC(CC(C5)C3)C4)cc2[N+](=O)[O-])cc1,.,+,12,.,.
Cc1nc2cc(C(=O)O)ccc2s1,39,.,.,.,.
C=CC(C)(C)O[C@@H]1O[C@H](CO)[C@@H](O)[C@H](O)[C@H]1O,.,/,/,/,/
CCC1=NN2C(=N)/C(=C/c3c(C)nn(-c4ccccc4)c3Cl)C(=O)N=C2S1,.,+,74,.,.
O=C(C1CC(=O)N(c2ccc3c(c2)OCCO3)C1)N1CCN(S(=O)(=O)c2ccccc2F)CC1 (stereo unspecified),.,/,/,/,/
CC(C)NC(=O)C1CCN(Cc2cccc(Oc3ccccc3)c2)CC1,.,+,90,.,.
Cc1ccc(C(=O)COC(=O)COc2ccccc2C)cc1,.,.,.,.,.
O=C(O)C1CCN(C(=O)COc2ccc3c4c(c(=O)oc3c2)CCC4)CC1,.,.,.,.,.
O=C(O)/C=C/C(=O)c1ccc2c(c1)CCc1ccccc1-2,.,/,/,/,/
Cc1nc(SCC(=O)c2ccccc2)c(C#N)c(-c2ccco2)c1C(=O)NCc1ccco1,.,.,.,5.0,.
Cc1ccc(S(=O)(=O)N2CCCCC2)cc1NC(=O)CNCc1ccco1,.,+,83,.,.
Cc1cc(C)c(S(=O)(=O)N2CCOC2CNC(=O)C(=O)NCCCn2ccnc2)c(C)c1 (stereo unspecified),.,.,.,7.0,.
CCOc1ccc(S(=O)(=O)N(CC(=O)N/N=C/c2ccc(-c3ccc([N+](=O)[O-])cc3)o2)c2ccccc2)cc1,.,+,79,.,.
Cc1cc(O)c(-c2cc(O)c(C)cc2O)cc1O,48,.,.,.,.
Cc1ccc(CSc2ccc3nnc(-c4cccnc4)n3n2)cc1,.,.,.,.,.
O=C1NNC(c2ccccc2)=N/C1=C\c1ccco1,.,+,.,.,.
SMILES,PABP1 MLLE inh,PABP polyA inh,eIF4H inh,IMP-1 inhibitor,VIM-2 inh
Oc1ccc(-c2c(C3=CCCCC3)sc3ccccc23)cc1,.,.,.,5.1,.
N#Cc1cc2c(=O)n3ccccc3nc2n(Cc2ccco2)c1=NC(=O)c1ccco1,41.1,.,?,.,.
CCOC(=O)CSc1nc2ccccc2n2cnnc12,.,.,.,.,.
CC(=O)c1cccc(NC(=S)NC(=O)c2ccc(Br)cc2)c1,41,.,.,.,.
Cc1ccc(C)c(NC(=O)CSc2ccc(-c3cccs3)nn2)c1,.,+,22,.,.
C[C@@H]1CN(c2c(F)c(F)c3c(=O)c(C(=O)O)cn(C4CC4)c3c2F)C[C@H](C)N1,.,.,.,.,.
O=C(CN1C(=O)/C(=C/c2ccccc2F)SC1=S)NC1C=CS(=O)(=O)C1 (stereo unspecified),.,.,.,7.0,.
CC(=O)Nc1cc(-c2cccc(C(=O)NCCO)c2)cn2c(-c3ccc(F)c(Cl)c3)cnc12,.,/,/,/,/
